Converted amounts (≈) assume the structure as drawn. The source made the active and inactive calls. The calls are words filed in the database; no cut-off is given here.
Experiments:
Staphylococcus aureus [1] = test: Antibacterial activity against Staphylococcus aureus NCTC 8325 carrying expression vector pG154 after 16 to 20 hrs by broth microdilution method; format: functional
Outline: (§1)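 Broth microdilution in cation-adjusted Mueller Hinton broth. Compounds were serially diluted twofold in DMSO at 50-fold final strength (2% DMSO final). The inoculum was 1 × 10^4 cells per well. Plates were incubated at 37 °C for 16–20 h, and growth was read as absorbance at 600 nm.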

Staphylococcus aureus [2] = test: Antibacterial activity against Staphylococcus aureus NCTC 8325 harboring genetic deletion of mepRA gene after 16 to 20 hrs by broth microdilution method; format: functional; outline: as §1
Staphylococcus aureus [3] = test: Antibacterial activity against Staphylococcus aureus NCTC 8325 carrying expression vector pG154 with mepA gene after 16 to 20 hrs by broth microdilution method; format: functional; outline: as §1
[4] = Selectivity ratio of MIC for MBX-1090-resistant Staphylococcus aureus isolate d20A1 to MIC for Staphylococcus aureus NCTC 8325; format: functional
Outline: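 Ratio of resistant-mutant MIC to NCTC 8325 MIC. Both MICs came from broth microdilution in cation-adjusted MHB with 2% DMSO final and 1 × 10^4 cells per well, incubated at 37 °C for 16–20 h and read at 600 nm.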

Staphylococcus aureus [5] = test: Antibacterial activity against Staphylococcus aureus NCTC 8325 harboring genetic deletion of mepR gene after 16 to 20 hrs by broth microdilution method; format: functional; outline: as §1
Staphylococcus aureus [6] = test: microbe, parasite or virus in culture; conditions: isolate d20A1
Staphylococcus aureus [7] = test: Antibacterial activity against Staphylococcus aureus NCTC 8325 harboring genetic deletion of mepRA gene and carrying expression vector pG154 after 16 to 20 hrs by broth microdilution method in presence of anhydrous tetracycline; format: functional
Outline: (§2)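 Broth microdilution in cation-adjusted MHB containing anhydrous tetracycline at 100 ng/ml final to induce the pG154 expression vector. Twofold DMSO compound dilutions were used (2% DMSO final) with 1 × 10^4 cells per well. Incubation was 37 °C for 16–20 h, and absorbance was read at 600 nm.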

Staphylococcus aureus [8] = test: Induction of mepA gene expression in Staphylococcus aureus NCTC 8325 at 0.5 ug/ml by RT-PCR analysis; format: functional, organism-based
Outline: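 NCTC 8325 diluted 1/200 in TSB and grown at 37 °C (250 rpm) to OD600 0.3. 5 ml aliquots exposed 3 h to compound or DMSO (2% final), triplicate cultures pooled. RNA was DNase-treated and 1 µg primed with random hexamers for cDNA, with a no-RT control. mepA signal normalized to rho, untreated set to 1. Mean of three experiments ± SD.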

Staphylococcus aureus [9] = test: Antibacterial activity against Staphylococcus aureus NCTC 8325 harboring genetic deletion of mepRA gene and carrying expression vector pG154 with mepA gene after 16 to 20 hrs by broth microdilution method in presence of anhydrous tetracycline; format: functional; outline: as §2
Staphylococcus aureus [10] = test: Antibacterial activity against Staphylococcus aureus NCTC 8325 carrying expression vector pG154 after 16 to 20 hrs by broth microdilution method in presence of anhydrous tetracycline; format: functional; outline: as §2
Staphylococcus aureus [11] = test: Antibacterial activity against Staphylococcus aureus NCTC 8325 after 16 to 20 hrs by broth microdilution method in presence of efflux pump inhibitor reserpine; format: functional
Outline: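 Broth microdilution in cation-adjusted MHB with reserpine at 20 µg/ml final in the medium as efflux inhibitor. Twofold DMSO dilutions were made (2% DMSO final) with 1 × 10^4 cells per well. Incubation was 37 °C for 16–20 h, with growth read at 600 nm.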

Staphylococcus aureus [12] = test: Selectivity ratio of MIC for Staphylococcus aureus NCTC 8325 harboring genetic deletion of mepRA gene and carrying expression vector pG154 with mepA gene in presence of anhydrous tetracycline to MIC for Staphylococcus aureus NCTC 8325 harboring genetic deletion of mepRA gene and carrying expression vector pG154 with mepA gene; format: functional
Outline: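 Ratio of the MIC with anhydrous tetracycline (100 ng/ml final, induces pG154-mepA) to the MIC without it. Both came from broth microdilution in cation-adjusted MHB with 2% DMSO and 1 × 10^4 cells per well, incubated at 37 °C for 16–20 h and read at 600 nm.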

Staphylococcus aureus [13] = test: Antibacterial activity against Staphylococcus aureus NCTC 8325 carrying expression vector pG154 with mepA gene after 16 to 20 hrs by broth microdilution method in presence of anhydrous tetracycline; format: functional; outline: as §2
Staphylococcus aureus [14] = test: Antibacterial activity against Staphylococcus aureus NCTC 8325 harboring genetic deletion of mepRA gene and carrying expression vector pG154 with mepA gene after 16 to 20 hrs by broth microdilution method; format: functional; outline: as §1
Staphylococcus aureus [15] = test: Antibacterial activity against Staphylococcus aureus NCTC 8325 harboring genetic deletion of mepRA gene and carrying expression vector pG154 after 16 to 20 hrs by broth microdilution method; format: functional; outline: as §1
Staphylococcus aureus [16] = test: Antibacterial activity against Staphylococcus aureus NCTC 8325 after 16 to 20 hrs by broth microdilution method; format: functional; outline: as §1
Staphylococcus aureus [17] = test: Induction of mepR gene expression in Staphylococcus aureus NCTC 8325 at 0.5 ug/ml by RT-PCR analysis; format: functional, organism-based

c1cc2cc(-c3ccc4cc(C5=NCCN5)[nH]c4c3)[nH]c2cc1C1=NCCN1
MIC (Staphylococcus aureus [1]): 0.5 µg/mL (≈ 1.36 µM) | MIC (Staphylococcus aureus [2]): 0.5 µg/mL (≈ 1.36 µM) | MIC (Staphylococcus aureus [3]): 0.5 µg/mL (≈ 1.36 µM) | Selectivity ratio [4]: 4 | MIC (Staphylococcus aureus [5]): 1 µg/mL (≈ 2.71 µM) | MIC (Staphylococcus aureus [6]): 2 µg/mL (≈ 5.43 µM) | MIC (Staphylococcus aureus [7]): 0.5 µg/mL | Activity (Staphylococcus aureus [8]): Active | MIC (Staphylococcus aureus [9]): 1 µg/mL | MIC (Staphylococcus aureus [10]): 0.5 µg/mL | MIC (Staphylococcus aureus [11]): 0.25 µg/mL | Selectivity ratio (Staphylococcus aureus [12]): 2 | MIC (Staphylococcus aureus [13]): 4 µg/mL | MIC (Staphylococcus aureus [14]): 0.5 µg/mL (≈ 1.36 µM) | MIC (Staphylococcus aureus [15]): 0.5 µg/mL (≈ 1.36 µM) | MIC (Staphylococcus aureus [16]): 0.5 µg/mL (≈ 1.36 µM) | Activity (Staphylococcus aureus [17]): Active

Source: ChEMBL document CHEMBL1157072 (Bioorg Med Chem, 2010)
